Laboratory results published in publication PMC6129982 (Nature, 2018).

Legend:
[1] = molecular target: T1, Orco (Apocrypta bakeri, UniProt B0FAQ4); experiment: Isothermal titration calorimetry; assay type: binding
T1 sequence (B0FAQ4 2-474): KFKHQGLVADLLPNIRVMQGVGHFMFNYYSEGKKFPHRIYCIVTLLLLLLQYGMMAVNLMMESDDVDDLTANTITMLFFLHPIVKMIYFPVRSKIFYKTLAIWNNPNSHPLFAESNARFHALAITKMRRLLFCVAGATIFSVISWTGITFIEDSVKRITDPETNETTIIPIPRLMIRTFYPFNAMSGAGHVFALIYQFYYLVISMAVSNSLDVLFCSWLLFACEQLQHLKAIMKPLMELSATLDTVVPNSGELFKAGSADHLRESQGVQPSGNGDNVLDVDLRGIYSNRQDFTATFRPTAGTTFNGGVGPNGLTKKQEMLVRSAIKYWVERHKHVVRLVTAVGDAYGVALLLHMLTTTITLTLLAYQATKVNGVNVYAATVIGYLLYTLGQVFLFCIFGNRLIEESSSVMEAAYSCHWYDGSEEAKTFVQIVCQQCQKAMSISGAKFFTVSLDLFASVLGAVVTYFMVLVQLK
In short: (§1)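 A. bakeri Orco was expressed from baculovirus in HEK293S GnTi− cells, StrepTactin-purified and tag-cleaved in HBS/0.05% digitonin. It was used alone or complexed with Fab (1.5-fold molar excess) at ~10 μM monomer. VUAA1 (0.5 mM in the same buffer, 0.5% DMSO matched) was injected at 25 °C: 0.4 μL, then 19 × 2 μL, 150 s apart. A single-site fit (n fixed at 1, first injection excluded) gave Kd, ΔH and ΔQdil; three independent purifications.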

[2] = molecular target: T2, Orco-Fab complex (Apocrypta bakeri, UniProt B0FAQ4); experiment: Isothermal titration calorimetry; assay type: binding
T2 sequence (B0FAQ4 2-474): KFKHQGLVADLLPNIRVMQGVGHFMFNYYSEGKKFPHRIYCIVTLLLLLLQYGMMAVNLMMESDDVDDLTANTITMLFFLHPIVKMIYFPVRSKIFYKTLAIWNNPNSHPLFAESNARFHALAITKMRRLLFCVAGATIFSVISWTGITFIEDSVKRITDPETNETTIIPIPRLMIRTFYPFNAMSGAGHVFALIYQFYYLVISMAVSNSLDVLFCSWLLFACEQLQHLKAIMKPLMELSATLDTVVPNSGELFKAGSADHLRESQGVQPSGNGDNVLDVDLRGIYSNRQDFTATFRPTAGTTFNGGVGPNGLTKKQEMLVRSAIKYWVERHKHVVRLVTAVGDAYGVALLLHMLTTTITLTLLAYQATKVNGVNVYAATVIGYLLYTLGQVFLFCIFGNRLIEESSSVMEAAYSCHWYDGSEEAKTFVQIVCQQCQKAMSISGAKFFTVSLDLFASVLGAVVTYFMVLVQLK
In short: as §1

[3] = molecular target: T1, Orco; experiment: Whole-cell voltage-clamp VUAA1 dose-response, HEK293 cell expressing Orco; assay type: cell-based
In short: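 Whole-cell recording used Flp-In T-Rex 293 cells stably expressing GFP-tagged wild-type Orco, held at −80 mV. Bath: 135 mM NaCl, 5 mM KCl, 2 mM CaCl2, 2 mM MgCl2, 10 mM glucose, HEPES pH 7.3. Pipette: 150 mM KCl, 10 mM NaCl, 1 mM EDTA, HEPES pH 7.45. VUAA1 was diluted in bath solution and locally perfused. Current was normalised to the current at the highest concentration and Hill-fitted; four cells, mean ± s.d. Outside-out patches were held at −140 mV.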

[4] = molecular target: T3, Orco L473A (Apocrypta bakeri, UniProt B0FAQ4, L473A); experiment: Cell-based GCaMP assay, mutant Orco homomer; parameters: species or system A. bakeri; settings: mutation of Leu473 to alanine
T3 sequence (B0FAQ4 1-474 L473A): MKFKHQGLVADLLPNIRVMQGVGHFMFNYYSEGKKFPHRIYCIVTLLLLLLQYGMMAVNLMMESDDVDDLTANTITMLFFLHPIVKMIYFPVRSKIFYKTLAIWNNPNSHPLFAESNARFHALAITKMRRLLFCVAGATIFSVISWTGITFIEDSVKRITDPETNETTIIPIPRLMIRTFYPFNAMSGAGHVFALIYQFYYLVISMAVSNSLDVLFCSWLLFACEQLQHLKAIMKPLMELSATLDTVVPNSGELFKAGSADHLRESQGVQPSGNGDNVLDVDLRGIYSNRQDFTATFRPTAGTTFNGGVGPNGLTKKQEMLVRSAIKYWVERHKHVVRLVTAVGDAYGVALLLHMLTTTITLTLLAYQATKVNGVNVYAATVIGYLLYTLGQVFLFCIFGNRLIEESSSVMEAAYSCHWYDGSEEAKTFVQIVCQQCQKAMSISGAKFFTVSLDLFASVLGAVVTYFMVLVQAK
In short: (§2)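 Orco alone (A. bakeri wild-type or point mutant, or An. gambiae) was transfected with GCaMP6s into HEK293 cells by lipofectamine. After 4 h plus 24 h, cells were read in HEPES-buffered HBSS pH 7.4 with 5 mM CaCl2. VUAA1 was added after 34 s at seven concentrations plus zero, four wells each. GCaMP fluorescence (480/527 nm, 37 °C) was followed for 2 min. A Hill equation fitted to ΔF/Fo gave EC50 and n over N independent replicates.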

[5] = molecular target: T4, Orco V469A (Apocrypta bakeri, UniProt B0FAQ4, V469A); experiment: Cell-based GCaMP assay, mutant Orco homomer; parameters: species or system A. bakeri; settings: mutation of Val469 to alanine
T4 sequence (B0FAQ4 1-474 V469A): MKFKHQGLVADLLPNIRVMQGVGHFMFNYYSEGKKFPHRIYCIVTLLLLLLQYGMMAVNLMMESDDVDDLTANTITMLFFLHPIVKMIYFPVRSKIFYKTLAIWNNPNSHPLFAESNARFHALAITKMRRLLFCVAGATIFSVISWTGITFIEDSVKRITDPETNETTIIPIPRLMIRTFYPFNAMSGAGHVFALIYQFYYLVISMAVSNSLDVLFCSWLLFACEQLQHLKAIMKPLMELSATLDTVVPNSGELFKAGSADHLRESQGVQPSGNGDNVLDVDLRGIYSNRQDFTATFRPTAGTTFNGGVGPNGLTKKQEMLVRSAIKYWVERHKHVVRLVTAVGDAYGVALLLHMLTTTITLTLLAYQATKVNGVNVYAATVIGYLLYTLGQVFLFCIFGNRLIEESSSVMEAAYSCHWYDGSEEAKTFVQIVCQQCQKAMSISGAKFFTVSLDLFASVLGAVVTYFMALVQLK
In short: as §2

[6] = molecular target: T5, Orco T465A (Apocrypta bakeri, UniProt B0FAQ4, T465A); experiment: Cell-based GCaMP assay, mutant Orco homomer; parameters: species or system A. bakeri; settings: mutation of Thr465 to alanine
T5 sequence (B0FAQ4 1-474 T465A): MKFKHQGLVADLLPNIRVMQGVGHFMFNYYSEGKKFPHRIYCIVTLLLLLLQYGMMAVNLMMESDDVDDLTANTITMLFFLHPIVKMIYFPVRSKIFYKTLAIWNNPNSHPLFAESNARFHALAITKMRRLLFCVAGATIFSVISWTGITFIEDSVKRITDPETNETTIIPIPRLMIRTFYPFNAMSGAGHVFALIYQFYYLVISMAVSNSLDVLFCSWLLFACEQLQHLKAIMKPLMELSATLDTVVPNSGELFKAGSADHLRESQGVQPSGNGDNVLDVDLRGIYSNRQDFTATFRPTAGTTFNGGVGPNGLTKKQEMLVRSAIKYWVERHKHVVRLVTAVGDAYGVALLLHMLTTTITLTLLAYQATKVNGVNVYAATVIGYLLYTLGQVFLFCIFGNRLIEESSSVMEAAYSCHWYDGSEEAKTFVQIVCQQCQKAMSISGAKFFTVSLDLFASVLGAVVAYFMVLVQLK
In short: as §2

[7] = molecular target: T6, Orco S458A (Apocrypta bakeri, UniProt B0FAQ4, S458A); experiment: Cell-based GCaMP assay, mutant Orco homomer; parameters: species or system A. bakeri; settings: mutation of Ser458 to alanine
T6 sequence (B0FAQ4 1-474 S458A): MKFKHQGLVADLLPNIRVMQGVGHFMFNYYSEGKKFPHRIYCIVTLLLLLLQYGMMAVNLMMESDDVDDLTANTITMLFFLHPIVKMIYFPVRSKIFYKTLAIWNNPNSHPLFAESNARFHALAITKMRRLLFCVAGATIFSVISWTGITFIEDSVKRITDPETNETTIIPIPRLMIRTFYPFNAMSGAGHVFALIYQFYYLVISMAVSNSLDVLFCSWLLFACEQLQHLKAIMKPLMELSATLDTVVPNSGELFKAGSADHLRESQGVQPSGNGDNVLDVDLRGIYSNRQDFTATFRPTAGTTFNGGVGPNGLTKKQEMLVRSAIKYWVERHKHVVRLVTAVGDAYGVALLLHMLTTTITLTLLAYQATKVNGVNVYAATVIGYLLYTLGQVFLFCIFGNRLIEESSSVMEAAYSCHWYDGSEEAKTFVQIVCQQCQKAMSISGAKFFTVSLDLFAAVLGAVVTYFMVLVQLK
In short: as §2

[8] = molecular target: the molecule itself; experiment: cryo-EM structure
[9] = ITC 25 °C, fitted parameter, mean ± s.d.
[10] = ITC 25 °C, single-site model, mean ± s.d.

Q: How did the Kd [1] turn out when `CCc1ccc(NC(=O)CSc2nnc(-c3cccnc3)n2CC)cc1` [VUAA1] was run?
A: 13 ± 1 µM

Q: What about the “heat associated with sample dilution (ΔQdil)” value [1, 9] of the same molecule?
A: -1.0 ± 0.1 kcal/mol

Q: And the “enthalpy of binding (ΔH)” value [1, 10]?
A: -8.3 ± 0.6 kcal/mol

Q: What about the Kd [2] of the same molecule?
A: 18 ± 2 µM

Q: What about the “binding affinity of Orco-Fab complex for VUAA1 versus Orco” value ([2]; ITC) of the same molecule?
A: retained its binding affinity

Q: What about the “heat associated with sample dilution (ΔQdil)” value [2, 9] of the same molecule?
A: -1.0 ± 0.2 kcal/mol

Q: What about the “enthalpy of binding (ΔH)” value [2, 10] of the same molecule?
A: -9.7 ± 0.4 kcal/mol

Q: What about the EC50 [3] of the same molecule?
A: 64 ± 7 µM

Q: And the channel activation ([3]; Orco expressed independently, whole-cell and outside-out patch recording)?
A: activated

Q: And the Hill coefficient n ([3]; whole-cell current, Hill fit, four independent cells, mean ± s.d.)?
A: 3.5 ± 0.5

Q: What about the “enhancement of apparent sensitivity of Orco homomers versus wild-type” value [4] of the same molecule?
A: 10 fold

Q: What about the “enhancement of apparent sensitivity of Orco homomers versus wild-type” value [5] of the same molecule?
A: 10 fold

Q: And the “VUAA1 responses in Orco homomers versus wild-type” value [6]?
A: strongly attenuated

Q: What about the “VUAA1 responses in Orco homomers versus wild-type” value [7] of the same molecule?
A: strongly attenuated

B1: Apocrypta bakeri Orco, purified (residues Lys2-Lys474, Strep-GFP tag cleaved) (receptor, UniProt B0FAQ4 2-474, looked up)
chain: KFKHQGLVADLLPNIRVMQGVGHFMFNYYSEGKKFPHRIYCIVTLLLLLLQYGMMAVNLMMESDDVDDLTANTITMLFFLHPIVKMIYFPVRSKIFYKTLAIWNNPNSHPLFAESNARFHALAITKMRRLLFCVAGATIFSVISWTGITFIEDSVKRITDPETNETTIIPIPRLMIRTFYPFNAMSGAGHVFALIYQFYYLVISMAVSNSLDVLFCSWLLFACEQLQHLKAIMKPLMELSATLDTVVPNSGELFKAGSADHLRESQGVQPSGNGDNVLDVDLRGIYSNRQDFTATFRPTAGTTFNGGVGPNGLTKKQEMLVRSAIKYWVERHKHVVRLVTAVGDAYGVALLLHMLTTTITLTLLAYQATKVNGVNVYAATVIGYLLYTLGQVFLFCIFGNRLIEESSSVMEAAYSCHWYDGSEEAKTFVQIVCQQCQKAMSISGAKFFTVSLDLFASVLGAVVTYFMVLVQLK
Q: B1 was tested. Which “stoichiometry N” value [8] did it give?
A: 4
